Data taken from ChEMBL document CHEMBL6083207, “Design, synthesis and biological evaluation of a novel PSMA-PI3K small molecule drug conjugate” (RSC Med Chem, 2024).

Assays:
LNCaP = test: Antiproliferative activity against PSMA-positive human LNCaP cells incubated for 72 hrs by Cell Titer Glo assay; assay type: functional, cell-based
Method in brief: (§1)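 Cells grown in RPMI 1640 with 10% FBS, seeded at 3 × 10^3 per well and left overnight, then exposed to a range of compound concentrations for 72 h. Viability read by CellTiter-Glo luminescence after 2 min shaking and 10 min at room temperature. IC50 calculated from the curves; mean of n = 3.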

22Rv1 [1] = test: Inhibition of PI3K in human 22Rv1 cells assessed as reduction in phosphorylation of mTOR incubated for 3 hrs by Western blot analysis; assay type: cell-based; settings: dose <= 10.0 µM
Method in brief: (§2)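 22Rv1 cells treated at the stated concentrations for 3 h and lysed in RIPA buffer with protease and phosphatase inhibitors. 25 μg protein separated by SDS-PAGE and blotted to PVDF. Probed overnight at 4 °C for phospho- and total mTOR, AKT (Ser473) and S6RP, with β-actin as loading control. Detected by ECL chemiluminescence.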

22Rv1 [2] = test: Inhibition of PI3K in human 22Rv1 cells assessed as reduction in phosphorylation of S6RP incubated for 3 hrs by Western blot analysis; assay type: cell-based; settings: dose <= 10.0 µM; method in brief: as §2
PC-3 = test: Antiproliferative activity against PSMA-negative human PC-3 cells incubated for 72 hrs by Cell Titer Glo assay; assay type: functional, cell-based; settings: PC-3, 72 h; method in brief: as §1
CWR22R [3] = test: Antitumor activity against human 22Rv1 cells xenografted in Balb/c athymic nude mouse administered intraperitoneally once daily measured for 22 days; settings: dose 10-20 mg/kg, route ip, time 22.0 day
Method in brief: (§3)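 Male Balb/c athymic nude mice, 8–10 weeks old. Tumour cells taken from 22Rv1 donor tumours (grown to 1000 mm3) and implanted at 2 × 10^6 per mouse, subcutaneously in the right flank. Randomized at about 100 mm3. Compound given ip once daily in saline with 1% PEG400; vehicle group received the same. Tumour volume (1/2 × L × W2) and body weight measured twice weekly.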

CWR22R [4] = test: Antitumor activity against human 22Rv1 cells xenografted in Balb/c athymic nude mouse at 20 mg/kg, ip qd measured for 22 days relative to control; assay type: functional; settings: 22Rv1, 528 h, time 22 day, read-out: TGI; method in brief: as §3
[5] = Toxicity in Balb/c athymic nude mouse xenografted with human 22Rv1 cells assessed as drug tolerance at 10 to 20 mg/kg, ip qd measured for 22 days; assay type: organism-based; settings: in vivo, 528 h, dose 10-20 mg/kg, time 22 day; method in brief: as §3
[6] = target: Phosphatidylinositol 4,5-bisphosphate 3-kinase catalytic subunit alpha isoform (Homo sapiens, UniProt P42336); test: Inhibition of PI3Kalpha (unknown origin)
Chain of Phosphatidylinositol 4,5-bisphosphate 3-kinase catalytic subunit alpha isoform (P42336 whole entry, canonical isoform): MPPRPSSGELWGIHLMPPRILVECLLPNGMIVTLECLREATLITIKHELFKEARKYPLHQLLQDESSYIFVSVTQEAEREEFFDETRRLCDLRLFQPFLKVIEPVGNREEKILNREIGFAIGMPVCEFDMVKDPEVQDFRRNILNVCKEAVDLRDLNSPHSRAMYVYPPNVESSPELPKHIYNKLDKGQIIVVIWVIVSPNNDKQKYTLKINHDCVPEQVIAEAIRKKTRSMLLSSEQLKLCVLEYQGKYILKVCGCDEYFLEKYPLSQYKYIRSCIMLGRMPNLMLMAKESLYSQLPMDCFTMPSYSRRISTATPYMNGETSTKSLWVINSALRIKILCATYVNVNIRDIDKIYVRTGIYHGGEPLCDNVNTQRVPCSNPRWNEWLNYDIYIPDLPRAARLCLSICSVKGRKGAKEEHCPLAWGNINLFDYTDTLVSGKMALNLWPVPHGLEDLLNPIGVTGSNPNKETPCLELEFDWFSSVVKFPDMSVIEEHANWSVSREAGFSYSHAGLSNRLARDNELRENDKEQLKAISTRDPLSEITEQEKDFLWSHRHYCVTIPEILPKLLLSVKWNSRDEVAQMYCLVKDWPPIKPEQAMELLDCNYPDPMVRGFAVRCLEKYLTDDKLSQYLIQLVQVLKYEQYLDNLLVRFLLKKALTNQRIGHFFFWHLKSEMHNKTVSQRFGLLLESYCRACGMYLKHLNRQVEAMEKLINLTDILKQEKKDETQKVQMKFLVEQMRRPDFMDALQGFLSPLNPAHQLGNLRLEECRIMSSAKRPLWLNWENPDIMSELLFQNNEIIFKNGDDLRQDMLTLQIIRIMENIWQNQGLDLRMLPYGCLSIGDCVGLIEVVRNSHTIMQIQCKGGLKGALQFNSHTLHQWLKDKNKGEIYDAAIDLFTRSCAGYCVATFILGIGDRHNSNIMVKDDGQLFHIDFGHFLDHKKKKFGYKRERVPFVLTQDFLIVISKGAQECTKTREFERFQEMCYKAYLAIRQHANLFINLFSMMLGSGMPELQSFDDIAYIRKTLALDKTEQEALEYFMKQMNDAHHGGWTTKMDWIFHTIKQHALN

CWR22R [7] = test: Antiproliferative activity against PSMA-positive human 22Rv1 cells incubated for 72 hrs by Cell Titer Glo assay; assay type: functional, cell-based; settings: 22Rv1, 72 h; method in brief: as §1
[8] = Toxicity in Balb/c athymic nude mouse xenografted with human 22Rv1 cells assessed as body weight change at 10 to 20 mg/kg, ip qd measured for 22 days; assay type: organism-based; settings: in vivo, 528 h, dose 10-20 mg/kg, time 22 day; method in brief: as §3
22Rv1 [9] = test: Inhibition of PI3K in human 22Rv1 cells assessed as reduction in phosphorylation of AKT at S473 incubated for 3 hrs by Western blot analysis; assay type: cell-based; settings: dose <= 10.0 µM; method in brief: as §2
[10] = Selectivity ratio of IC50 for PSMA-negative human PC-3 cells to IC50 for PSMA-positive human LNCaP cells; assay type: functional
Method in brief: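 Ratio of PC3 IC50 to LNCaP IC50, both from 72 h CellTiter-Glo viability assays.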

CWR22R [11] = test: Induction of cell cycle arrest in human 22Rv1 cells assessed as accumulation at G0/G1 phase incubated for 24 hrs by flow cytometry; assay type: functional, cell-based; settings: dose <= 10.0 µM
Method in brief: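 1 × 10^5 22Rv1 cells treated at several concentrations for 24 h, then fixed in ice-cold 70% ethanol. Stained with PI/RNase and analysed by flow cytometry with 488 nm excitation to give the percentage of cells in each cycle phase.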

[12] = Selectivity ratio of IC50 for PSMA-negative human PC3 cells to IC50 for PSMA-positive human 22Rv1 cells

Row | IC50 (LNCaP) | IC50 (PC-3) | IC50 [6] | SMILES | inhibition (22Rv1 [1]) | inhibition (22Rv1 [2]) | Activity (CWR22R [3]) | inhibition in vivo at 20 mg/kg (CWR22R [4]) | Activity [5] | IC50 (CWR22R [7]) | Activity [8] | inhibition (22Rv1 [9]) | Ratio IC50 [10] | Activity (CWR22R [11]) | Ratio IC50 [12]
1 | 1.08 µM | 57.8 µM | 0.0004 µM | COc1ncc(-c2cc(OCCCC(=O)NC[C@H]3CC[C@@H](C(=O)N[C@@H](Cc4ccc5ccccc5c4)C(=O)NCCCC[C@H](NC(=O)N[C@@H](CCC(=O)O)C(=O)O)C(=O)O)CC3)c3ncnc(C)c3c2)cc1NS(=O)(=O)c1ccc(F)cc1F | Dose-dependent-effect | Dose-dependent-effect | Dose-dependent-effect | 53% | Non-toxic | 9.68 µM | Non-toxic | Dose-dependent-effect | 54 | Dose-dependent-effect | 6
2 | > 100 µM |  |  | NCCCC[C@H](NC(=O)N[C@@H](CCC(=O)O)C(=O)O)C(=O)O |  |  |  |  |  |  |  |  |  |  | 
